# pIC50: −log10 of the molar value.
# Tests used:
# [1] = test system: Mycobacterium tuberculosis; test: Antimycobacterial activity against Mycobacterium tuberculosis H37Rv ATCC 27294 assessed as reduction in bacterial cell growth incubated for 7 days by microplate alamar blue assay; type: functional; settings: H37Rv ATCC 27294, 168 h
# In short: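 MABA: H37Rv or clinical MDR isolates (resistant to INH and RFP, Beijing Chest Hospital patients) grown to late log phase in 7H9 with glycerol, Tween 80 and ADC, washed, filtered and frozen. Two-fold compound dilutions with 2 × 10⁵ CFU per well, 37 °C; Alamar blue plus Tween 80 added on day 7, fluorescence (ex 530/em 590) read after 16–24 h. MIC = lowest concentration giving ≥90% fluorescence reduction versus mean of bacterium-only controls; RIF and INH as positive controls.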
# [2] = Cytotoxicity against African green monkey Vero cells assessed as reduction in cell viability; type: cell-based; settings: chlorocebus sabaeus
# [3] = Mutagenicity in Salmonella typhimurium TA100 in presence of S9 fraction by mini-Ames test; type: toxicity, subcellular; settings: salmonella enterica subsp. enterica serovar typhimurium
# [4] = Tmax in ICR mouse at 25 mg/kg, po measured upto 24 hrs by HPLC analysis; type: ADME, organism-based; settings: in vivo
# In short: (§1)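 Female SPF ICR mice, 18–22 g, fasted overnight, 3 per group; single oral dose 25 mg/kg as suspension in 0.5% CMC. Jugular vein blood drawn at 0.25, 0.5, 1, 2, 4, 6, 8 and 24 h; serum deproteinised with acetonitrile, dried, redissolved and quantified by HPLC. AUC, t1/2, Cmax and Tmax taken directly from concentration–time data.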
# [5] = test system: Mycobacterium tuberculosis; test: Antimycobacterial activity against Mycobacterium tuberculosis H37Rv assessed as reduction in bacterial cell growth by Low-oxygen recovery assay; type: functional
# [6] = test system: Mycobacterium tuberculosis; test: Antimycobacterial activity against Mycobacterium tuberculosis H37Rv assessed as reduction in bacterial cell growth at 32 ug/ml by Low-oxygen recovery assay; type: functional
# [7] = Cmax in ICR mouse at 25 mg/kg, po measured upto 24 hrs by HPLC analysis; type: ADME, organism-based; parameters: dose 25 mg/kg, route oral; settings: in vivo; in short: as §1
# [8] = test system: Mycobacterium tuberculosis; test: Antituberculosis activity against Mycobacterium tuberculosis H37Rv infected in BALB/C mouse assessed as reduction in log10CFU in lungs at 25 mg/kg, po administered once daily for 5 days per week for a total of 3 weeks started on day 10 post-infection; type: functional
# [9] = AUC (0 to infinity) in ICR mouse at 25 mg/kg, po measured upto 24 hrs by HPLC analysis; type: ADME, organism-based; parameters: dose 25 mg/kg, time infinity, route oral; settings: in vivo; in short: as §1
# [10] = Mutagenicity in Salmonella typhimurium TA100 in absence of S9 fraction by mini-Ames test; type: toxicity; settings: salmonella enterica subsp. enterica serovar typhimurium
# [11] = target: Voltage-gated inwardly rectifying potassium channel KCNH2 (Homo sapiens, UniProt Q12809); test: Inhibition of human ERG transfected in HEK293 cells by whole-cell patch clamp method; type: cell-based; settings: hek293
# Voltage-gated inwardly rectifying potassium channel KCNH2, sequence (Q12809 whole entry): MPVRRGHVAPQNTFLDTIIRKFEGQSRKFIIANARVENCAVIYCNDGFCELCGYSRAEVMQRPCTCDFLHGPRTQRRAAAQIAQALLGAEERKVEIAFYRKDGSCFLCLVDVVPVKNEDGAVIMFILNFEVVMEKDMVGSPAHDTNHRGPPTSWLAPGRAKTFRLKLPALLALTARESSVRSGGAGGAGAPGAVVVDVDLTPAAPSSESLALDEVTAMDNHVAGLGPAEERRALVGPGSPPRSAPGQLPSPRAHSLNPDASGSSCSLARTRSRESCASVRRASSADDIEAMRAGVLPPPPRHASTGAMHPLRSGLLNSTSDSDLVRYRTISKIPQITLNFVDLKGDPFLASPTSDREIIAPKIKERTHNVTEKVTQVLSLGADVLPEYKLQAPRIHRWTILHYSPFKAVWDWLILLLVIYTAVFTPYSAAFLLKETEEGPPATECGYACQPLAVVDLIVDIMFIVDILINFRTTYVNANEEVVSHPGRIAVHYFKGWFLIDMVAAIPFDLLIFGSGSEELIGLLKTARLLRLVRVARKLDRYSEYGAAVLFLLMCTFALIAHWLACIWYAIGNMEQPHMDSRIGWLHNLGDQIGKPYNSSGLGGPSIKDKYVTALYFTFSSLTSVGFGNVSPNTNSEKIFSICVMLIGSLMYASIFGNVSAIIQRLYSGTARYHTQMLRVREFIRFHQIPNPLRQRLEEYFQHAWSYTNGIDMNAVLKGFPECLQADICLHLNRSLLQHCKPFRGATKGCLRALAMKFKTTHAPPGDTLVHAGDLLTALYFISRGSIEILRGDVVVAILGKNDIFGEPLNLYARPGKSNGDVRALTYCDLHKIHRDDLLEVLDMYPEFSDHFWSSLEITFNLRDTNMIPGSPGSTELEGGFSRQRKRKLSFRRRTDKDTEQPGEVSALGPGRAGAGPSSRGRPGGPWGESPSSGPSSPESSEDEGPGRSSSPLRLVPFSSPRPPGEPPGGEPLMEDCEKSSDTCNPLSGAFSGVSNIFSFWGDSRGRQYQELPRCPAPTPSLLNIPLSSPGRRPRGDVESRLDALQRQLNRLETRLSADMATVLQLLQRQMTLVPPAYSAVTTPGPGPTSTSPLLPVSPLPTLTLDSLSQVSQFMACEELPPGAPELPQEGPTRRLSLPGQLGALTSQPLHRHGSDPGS
# [12] = Mutagenicity in Salmonella typhimurium TA102 in presence of S9 fraction by mini-Ames test; type: toxicity, subcellular; settings: salmonella enterica subsp. enterica serovar typhimurium
# Cytochrome P450 2C19 = Cytochrome P450 2C19 (Homo sapiens, UniProt P33261); test: Inhibition of CYP2C19 (unknown origin); type: ADME
# Cytochrome P450 2C19, sequence (P33261 whole entry): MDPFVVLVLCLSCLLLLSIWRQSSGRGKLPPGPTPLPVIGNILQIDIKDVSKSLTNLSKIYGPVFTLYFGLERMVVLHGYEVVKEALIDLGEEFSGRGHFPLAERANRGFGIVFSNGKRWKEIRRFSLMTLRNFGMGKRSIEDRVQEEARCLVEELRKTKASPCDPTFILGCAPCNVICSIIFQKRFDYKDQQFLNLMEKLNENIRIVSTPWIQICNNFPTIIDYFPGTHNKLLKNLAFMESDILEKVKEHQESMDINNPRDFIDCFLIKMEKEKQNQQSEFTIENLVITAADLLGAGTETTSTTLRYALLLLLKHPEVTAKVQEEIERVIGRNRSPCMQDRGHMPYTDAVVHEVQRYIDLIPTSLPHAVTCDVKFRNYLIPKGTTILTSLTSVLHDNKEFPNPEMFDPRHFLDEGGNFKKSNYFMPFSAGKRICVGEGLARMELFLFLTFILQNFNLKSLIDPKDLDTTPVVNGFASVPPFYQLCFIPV
# CYP2C9 = CYP2C9 (Homo sapiens, UniProt P11712); test: Inhibition of CYP2C9 (unknown origin); type: ADME
# CYP2C9, sequence (P11712 whole entry): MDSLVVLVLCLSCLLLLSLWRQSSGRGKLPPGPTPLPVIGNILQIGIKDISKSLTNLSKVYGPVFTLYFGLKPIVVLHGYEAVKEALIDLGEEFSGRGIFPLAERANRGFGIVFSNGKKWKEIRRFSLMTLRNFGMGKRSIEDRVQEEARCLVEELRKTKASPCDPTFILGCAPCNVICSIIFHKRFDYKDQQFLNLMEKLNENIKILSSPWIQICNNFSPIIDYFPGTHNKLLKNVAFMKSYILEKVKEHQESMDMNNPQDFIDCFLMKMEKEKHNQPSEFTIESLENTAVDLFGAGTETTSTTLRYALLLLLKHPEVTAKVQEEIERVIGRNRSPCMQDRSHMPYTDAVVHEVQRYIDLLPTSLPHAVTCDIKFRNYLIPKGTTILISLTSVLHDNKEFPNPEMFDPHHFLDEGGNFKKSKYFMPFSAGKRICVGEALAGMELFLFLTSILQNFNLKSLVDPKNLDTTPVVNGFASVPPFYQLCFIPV
# CYP3A4 = CYP3A4 (Homo sapiens, UniProt P08684); test: Inhibition of CYP3A4 (unknown origin); type: ADME
# CYP3A4, sequence (P08684 whole entry): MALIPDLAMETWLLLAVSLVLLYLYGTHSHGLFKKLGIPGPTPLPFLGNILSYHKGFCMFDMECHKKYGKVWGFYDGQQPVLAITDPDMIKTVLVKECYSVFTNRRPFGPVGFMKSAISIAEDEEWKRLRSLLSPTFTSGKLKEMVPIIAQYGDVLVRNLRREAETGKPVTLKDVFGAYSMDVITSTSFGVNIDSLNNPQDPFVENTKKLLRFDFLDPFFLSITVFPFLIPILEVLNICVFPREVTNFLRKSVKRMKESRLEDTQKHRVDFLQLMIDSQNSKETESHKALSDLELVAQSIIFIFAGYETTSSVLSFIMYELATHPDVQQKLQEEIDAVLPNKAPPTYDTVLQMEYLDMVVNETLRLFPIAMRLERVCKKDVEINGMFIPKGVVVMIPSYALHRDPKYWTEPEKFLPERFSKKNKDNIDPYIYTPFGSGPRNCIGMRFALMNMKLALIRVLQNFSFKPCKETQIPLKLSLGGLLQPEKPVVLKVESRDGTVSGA
# CYP1A2 = target: T1, CYP1A2 (Homo sapiens, UniProt P05177); test: Inhibition of CYP1A2 (unknown origin); type: ADME
# T1 sequence (P05177 whole entry): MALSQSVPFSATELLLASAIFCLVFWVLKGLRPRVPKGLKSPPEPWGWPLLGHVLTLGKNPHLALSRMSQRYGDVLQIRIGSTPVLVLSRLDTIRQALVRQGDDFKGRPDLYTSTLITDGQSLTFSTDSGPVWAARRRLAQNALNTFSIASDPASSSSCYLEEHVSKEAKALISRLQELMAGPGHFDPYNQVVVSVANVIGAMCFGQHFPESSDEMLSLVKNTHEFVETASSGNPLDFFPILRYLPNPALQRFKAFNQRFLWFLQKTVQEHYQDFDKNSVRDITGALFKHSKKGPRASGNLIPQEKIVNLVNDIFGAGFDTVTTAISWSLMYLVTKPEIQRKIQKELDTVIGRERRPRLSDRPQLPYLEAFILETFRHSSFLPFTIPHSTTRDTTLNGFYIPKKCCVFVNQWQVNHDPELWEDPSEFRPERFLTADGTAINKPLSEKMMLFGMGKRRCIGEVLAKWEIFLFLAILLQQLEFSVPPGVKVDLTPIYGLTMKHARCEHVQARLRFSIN
# CYP2D6 = CYP2D6 (Homo sapiens, UniProt P10635); test: Inhibition of CYP2D6 (unknown origin); type: ADME
# CYP2D6, sequence (P10635 whole entry): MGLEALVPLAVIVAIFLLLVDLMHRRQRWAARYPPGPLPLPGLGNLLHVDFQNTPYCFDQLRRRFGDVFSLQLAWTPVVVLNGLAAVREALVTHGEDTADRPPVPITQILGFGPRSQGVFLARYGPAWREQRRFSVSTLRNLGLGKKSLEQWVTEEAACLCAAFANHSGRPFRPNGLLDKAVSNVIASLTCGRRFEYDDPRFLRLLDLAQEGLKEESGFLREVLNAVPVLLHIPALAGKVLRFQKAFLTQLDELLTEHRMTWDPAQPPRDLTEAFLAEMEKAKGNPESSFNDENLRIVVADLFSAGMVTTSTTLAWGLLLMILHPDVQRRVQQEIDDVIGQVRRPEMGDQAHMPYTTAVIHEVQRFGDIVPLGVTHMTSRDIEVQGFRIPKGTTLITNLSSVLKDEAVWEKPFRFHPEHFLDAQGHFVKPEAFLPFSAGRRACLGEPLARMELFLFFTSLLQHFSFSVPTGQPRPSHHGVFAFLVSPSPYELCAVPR
# [13] = Half life in ICR mouse at 25 mg/kg, po measured upto 24 hrs by HPLC analysis; type: ADME, organism-based; settings: in vivo; in short: as §1
# [14] = Acute toxicity in Sprague-Dawley rat assessed as death at 2 g/kg, po measured continuously for first 4 hrs followed by every 1 hr for next 24 hrs and subsequent 8 hrs interval for 7 days; type: organism-based; settings: in vivo, 2000 mg/kg
# In short: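 SD rats, 180–220 g, randomised, ten per group, food withheld overnight. Single oral dose of 2 g/kg suspended in 5% CMC; controls given vehicle only. Watched continuously for 4 h, hourly for the next 24 h, then every 8 h through day 7 for deaths or changes. Read-out is survivors/total at 7 days.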
# [15] = Mutagenicity in Salmonella typhimurium TA102 in absence of S9 fraction by mini-Ames test; type: toxicity; settings: salmonella enterica subsp. enterica serovar typhimurium
# [16] = test system: Mycobacterium tuberculosis; test: Antituberculosis activity against Mycobacterium tuberculosis H37Rv infected in BALB/C mouse assessed as colony forming unit in lungs at 25 mg/kg, po administered once daily via gavage for 5 days per week for 3 weeks starting from 10 days post-infection (reference value: 6.44 +/- 0.34); type: functional
# [17] = MRT in ICR mouse at 25 mg/kg, po measured upto 24 hrs by HPLC analysis; type: ADME, organism-based; settings: in vivo; in short: as §1
SMILES,MIC90 [1] [µg/mL],CC50 [2] [µg/mL],other results
CON=C1CC(CN2CCN(c3nc(=O)c4cc(C(F)(F)F)cc([N+](=O)[O-])c4s3)CC2)C1 (configuration not stated),0.023,,
CCO/N=C(\C)CN1CCN(c2nc(=O)c3cc(C(F)(F)F)cc([N+](=O)[O-])c3s2)CC1,< 0.016,> 64,
CO[C@H]1/C=C/O[C@@]2(C)Oc3c(C)c(O)c4c(O)c(c(/C=N/N5CCN(C)CC5)c(O)c4c3C2=O)NC(=O)/C(C)=C\C=C\[C@H](C)[C@H](O)[C@@H](C)[C@@H](O)[C@@H](C)[C@H](OC(C)=O)[C@@H]1C [RIFAMPIN],0.078,,
CCO/N=C(/C)CCN1CCC2(CCN(c3nc(=O)c4cc(C(F)(F)F)cc([N+](=O)[O-])c4s3)CC2)C1,0.241,,
CCON=C1CCC(CN2CCN(c3nc(=O)c4cc(C(F)(F)F)cc([N+](=O)[O-])c4s3)C[C@H]2C)CC1 (some centres not stated),< 0.016,> 64,
CON=C1CCC(CN2CCN(c3nc(=O)c4cc(C(F)(F)F)cc([N+](=O)[O-])c4s3)C[C@H]2C)CC1 (some centres not stated),< 0.016,> 64,
CON=C1CCC(CN2C(C)CN(c3nc(=O)c4cc(C(F)(F)F)cc([N+](=O)[O-])c4s3)CC2C)CC1 (configuration not stated),< 0.016,> 64,
C/C(CCN1CCN(c2nc(=O)c3cc(C(F)(F)F)cc([N+](=O)[O-])c3s2)CC1)=N\OCc1ccccc1,< 0.016,> 64,
CCON=C1CCC(CN2CCN(c3nc(=O)c4cc(C(F)(F)F)cc([N+](=O)[O-])c4s3)CC2)CC1 (configuration not stated),< 0.016,> 64,Activity [3]: Non-Toxic; Tmax [4]: 0.25 h; MIC [5]: > 32 µg/mL; inhibition at 32 µg/mL [6]: 79%; Cmax [7]: 15200 ng/mL; Activity [8]: 4.44 log10CFU; AUC(0-inf) [9]: 40600 ng·h/mL; Activity [10]: Non-Toxic; pIC50 [11]: 4.41; Activity [12]: Non-Toxic; pIC50 (Cytochrome P450 2C19): < 5.00; pIC50 (CYP2C9): < 5.00; pIC50 (CYP3A4): < 5.00; pIC50 (CYP1A2): < 5.00; pIC50 (CYP2D6): < 5.00; half-life [13]: 2.29 h; Activity [14]: Non-Toxic; Activity [15]: Non-Toxic; Activity [16]: 2 log10CFU; MRT [17]: 2.3 h
CCON=C1CCC(CN2CCN(c3nc(=O)c4cc(C(F)(F)F)cc([N+](=O)[O-])c4s3)C[C@@H]2C)CC1 (some centres not stated),< 0.016,> 64,
C/C(CCN1CCC2(CCN(c3nc(=O)c4cc(C(F)(F)F)cc([N+](=O)[O-])c4s3)CC2)C1)=N/OCc1ccccc1,0.119,,
CO/N=C(/C)CCN1CCC2(CCN(c3nc(=O)c4cc(C(F)(F)F)cc([N+](=O)[O-])c4s3)CC2)C1,0.469,,
CCON=C1CC(CN2CCN(c3nc(=O)c4cc(C(F)(F)F)cc([N+](=O)[O-])c4s3)CC2)C1 (configuration not stated),< 0.016,> 64,
CCON=C1CC(CN2C(C)CN(c3nc(=O)c4cc(C(F)(F)F)cc([N+](=O)[O-])c4s3)CC2C)C1 (configuration not stated),0.056,,
CO/N=C(\C)CN1CCN(c2nc(=O)c3cc(C(F)(F)F)cc([N+](=O)[O-])c3s2)CC1,0.037,,
CCO/N=C(\C)CCN1CCN(c2nc(=O)c3cc(C(F)(F)F)cc([N+](=O)[O-])c3s2)CC1,< 0.016,> 64,
NNC(=O)c1ccncc1 [ISONIAZID],0.031,,Activity [16]: 1.76 log10CFU

SMILES,MIC90 [1] [µg/mL],CC50 [2] [µg/mL],other results
CCON=C1CCC(CN2C(C)CN(c3nc(=O)c4cc(C(F)(F)F)cc([N+](=O)[O-])c4s3)CC2C)CC1 (configuration not stated),< 0.016,60.5,
CO/N=C(\C)CN1CCC2(CCN(c3nc(=O)c4cc(C(F)(F)F)cc([N+](=O)[O-])c4s3)CC2)C1,0.085,,
CON=C1CC(CN2CCN(c3nc(=O)c4cc(C(F)(F)F)cc([N+](=O)[O-])c4s3)CC2C)C1 (configuration not stated),0.056,,
CON=C1CCC(CN2CCN(c3nc(=O)c4cc(C(F)(F)F)cc([N+](=O)[O-])c4s3)C[C@@H]2C)CC1 (some centres not stated),< 0.016,> 64,
CCON=C1CC(CN2CCN(c3nc(=O)c4cc(C(F)(F)F)cc([N+](=O)[O-])c4s3)CC2C)C1 (configuration not stated),0.052,,
CCON=C1CCC(CN2CCN(c3nc(=O)c4cc(C(F)(F)F)cc([N+](=O)[O-])c4s3)[C@H](C)C2)CC1 (some centres not stated),< 0.016,> 64,
CON=C1CC(CN2C(C)CN(c3nc(=O)c4cc(C(F)(F)F)cc([N+](=O)[O-])c4s3)CC2C)C1 (configuration not stated),0.066,,
CCON=C1CCC(CN2CCN(c3nc(=O)c4cc(C(F)(F)F)cc([N+](=O)[O-])c4s3)CC2C)CC1 (configuration not stated),< 0.016,> 64,
CO/N=C(\C)CCN1CCN(c2nc(=O)c3cc(C(F)(F)F)cc([N+](=O)[O-])c3s2)CC1,< 0.016,> 64,
CCON=C1CCC(CN2CCN(c3nc(=O)c4cc(C(F)(F)F)cc([N+](=O)[O-])c4s3)[C@@H](C)C2)CC1 (some centres not stated),< 0.016,> 64,
CCO/N=C(\C)CN1CCC2(CCN(c3nc(=O)c4cc(C(F)(F)F)cc([N+](=O)[O-])c4s3)CC2)C1,0.029,,
C/C(CN1CCN(c2nc(=O)c3cc(C(F)(F)F)cc([N+](=O)[O-])c3s2)CC1)=N\OCc1ccccc1,< 0.016,> 64,
CON=C1CCC(CN2CC(C)N(c3nc(=O)c4cc(C(F)(F)F)cc([N+](=O)[O-])c4s3)CC2C)CC1 (configuration not stated),0.031,,
CON=C1CCC(CN2CCN(c3nc(=O)c4cc(C(F)(F)F)cc([N+](=O)[O-])c4s3)CC2C)CC1 (configuration not stated),< 0.016,> 64,
CON=C1CCC(CN2CCN(c3nc(=O)c4cc(C(F)(F)F)cc([N+](=O)[O-])c4s3)[C@H](C)C2)CC1 (some centres not stated),0.023,,
CON=C1CCC(CN2CCN(c3nc(=O)c4cc(C(F)(F)F)cc([N+](=O)[O-])c4s3)[C@@H](C)C2)CC1 (some centres not stated),< 0.016,> 64,

# Source: ChEMBL document CHEMBL4359877, “Identification of benzothiazinones containing an oxime functional moiety as new anti-tuberculosis agents” (Eur J Med Chem, 2019)
